Compound activity deposited in PubChem by several laboratories.
FID counter: fluorescent intercalator displacement, NS3 helicase counter-screen; inhibition, % at 7.9 µM; 290,000 tested, 0.17% active; DNA fluorescent intercalator displacement, fluorescence; in the data active = inhibition above about 37%;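 note: higher means more ethidium bromide displaced from hairpin DNA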
GRK2 aptamer HTS: inhibitors of human GRK2 displacing RNA aptamer. P25098. bead flow cytometry, FAM-aptamer displacement from GRK2. AID 488847. inhibition of aptamer binding, % at 10 µM. 330,000 tested, 0.59% active;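 active = inhibition of aptamer binding above 40%, roughly 3 SD of noise, on plates passing a quality check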;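 note: median bead fluorescence of bound FAM aptamer so fluorescent compounds give negative values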
HCV core dimer: blocks dimerization of HCV core protein; TR-FRET GST/Flag-core106 dimerization, 1536-well; inhibition, % at 5 µM; 300,000 tested, 0.33% active;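 active = inhibition above the mean of all tested compounds plus 3 SD, set per screening campaign, cut at about 45% in these data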
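Assay system: GST-tagged and Flag-tagged HCV core protein residues 1-106 / Times: compound-protein-antibody incubation 4 h at 22.5 °C / Signal: time-resolved FRET, ex 340 nm, em 617 and 671 nm / Evaluation: % inhibition based on acceptor/donor emission ratio / Benchmarks: wells lacking GST-core106 and wells with excess unlabelled core106 / Repeats: singlicate, one well per compound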
GPR7 antagonist: antagonists of human GPR7 (neuropeptides B/W receptor 1); P48145; GPR7-expressing cells, fluorescence antagonist assay; inhibition, % at 4.4 µM; 290,000 tested, 1.1% active; in the data active = inhibition above about 16%, passing the limit was not always enough;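 note: cells stimulated with the agonist NPW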
Target sequence (P48145 whole entry, looked up): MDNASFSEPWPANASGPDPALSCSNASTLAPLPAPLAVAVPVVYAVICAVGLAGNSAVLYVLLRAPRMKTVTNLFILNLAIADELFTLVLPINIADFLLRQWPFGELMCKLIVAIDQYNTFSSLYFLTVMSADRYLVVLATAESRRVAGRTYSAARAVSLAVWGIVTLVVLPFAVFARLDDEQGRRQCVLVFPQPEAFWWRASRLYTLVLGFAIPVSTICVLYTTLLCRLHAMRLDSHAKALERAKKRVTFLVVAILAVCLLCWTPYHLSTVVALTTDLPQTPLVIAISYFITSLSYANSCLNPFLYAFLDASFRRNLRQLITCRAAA
DAGLB inh: diacylglycerol lipase beta (human) inhibition. Q8NCG7. HEK293T DAGLB membrane lysate, EnzChek fluorogenic substrate. inhibition, % at 5.17 µM. 340,000 tested, 0.059% active. AID 504411; in the data active = inhibition above about 34%
HCV NS3 hel inh: HCV NS3 helicase inhibition; NS3 helicase DNA unwinding, Cy5 molecular beacon fluorescence; inhibition, % at 10.9 µM; 290,000 tested, 0.56% active;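 active = inhibition above the mean of all tested compounds plus 3 SD, set per campaign, cut at about 35% in these data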
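System: Hepatitis C virus NS3 helicase domain fragment enzyme | Reagent: Annealed dual-labelled DNA beacon duplex, ATP-started | Compound dosing: 10.9 µM single point, 0.8% DMSO | Incubation: 1 h reaction at 25 °C, ATP-initiated | Technique: Cy5 fluorescence | Evaluation: Percent inhibition from t60/t0 fluorescence ratio | Benchmarks: Low DMSO, high thioflavine S at 110 µM | Replication: Singlicate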
DAGLB inh conf: DAGLB (human) inhibition, confirmation screen; shares compounds with DAGLB inh; HEK293T DAGLB membrane lysate, EnzChek fluorogenic substrate; inhibition, % at 5.17 µM; 190 tested, 73% active;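 active = mean inhibition over triplicate wells above a set limit taken from the primary lipase screen, cut at about 34% in these data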
Numbers stand for hits; n = inactive; x = no result shown. Hits are enriched below; roughly 2.2% of the tested compounds scored in any of these assays.

SMILES	FID counter	GRK2 aptamer HTS	HCV core dimer	GPR7 antagonist	DAGLB inh	HCV NS3 hel inh	DAGLB inh conf
CC(C1SC(=S)NC1=O)C1SC(=S)NC1=O (centres undefined)	x	x	x	x	44	x	37
COc1ccccc1Nc1nc(NCCO)c2ccccc2n1	n	x	x	n	x	n	x
CC(C)(C)OC(=O)NCCCCCNC(=O)c1[nH]cnc1C(=O)Nc1ccon1	x	n	x	x	n	x	x
Cc1ccc(-n2[nH]c(C)c(/C=N/Nc3ccc([N+](=O)[O-])cc3[N+](=O)[O-])c2=O)cc1C	n	n	n	n	39	n	48
COc1cc2c(cc1OC)C(C)N(S(=O)(=O)c1cccs1)CC2 (centres undefined)	n	n	x	n	n	n	x
O=[N+]([O-])c1ccc(N2CCN(c3ccccc3)CC2)cc1	n	n	n	n	34	n	82
CCCC(=O)NC(c1cccs1)c1cc([N+](=O)[O-])c2cccnc2c1O (centres undefined)	n	n	n	n	35	n	n
CC(OC(=O)c1ccc(NC(=O)CC#N)cc1)C(=O)Nc1nc(-c2ccccc2)cs1 (centres undefined)	x	n	n	x	n	x	x
COc1ccc(-c2csc3nc(-c4ccccc4OC)oc(=O)c23)cc1	n	n	n	n	43	n	41
Cc1cc(/C=C\c2ccc3cc(N(C)C)ccc3[n+]2C)c(C)n1-c1ccccc1	x	71	n	x	39	x	35
